Molecular target: T1, 5-hydroxytryptamine receptor 7 (Homo sapiens, UniProt P34969)
Test: Binding affinity to 5HT7 receptor (unknown origin)

T1 sequence (P34969 whole entry): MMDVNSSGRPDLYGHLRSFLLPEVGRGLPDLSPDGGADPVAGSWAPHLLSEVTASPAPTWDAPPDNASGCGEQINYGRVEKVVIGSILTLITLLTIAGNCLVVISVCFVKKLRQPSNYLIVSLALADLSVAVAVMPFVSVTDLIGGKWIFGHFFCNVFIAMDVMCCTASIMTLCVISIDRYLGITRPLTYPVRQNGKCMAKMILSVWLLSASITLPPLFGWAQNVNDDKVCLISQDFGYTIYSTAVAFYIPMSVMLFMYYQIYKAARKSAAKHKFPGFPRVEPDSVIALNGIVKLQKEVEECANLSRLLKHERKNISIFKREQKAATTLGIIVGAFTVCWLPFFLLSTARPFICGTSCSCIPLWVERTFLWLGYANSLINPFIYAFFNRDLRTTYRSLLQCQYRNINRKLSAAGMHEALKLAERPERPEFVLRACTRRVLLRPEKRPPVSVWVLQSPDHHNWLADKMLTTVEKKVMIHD

Row | SMILES | Ki [nM]
1 | COc1ccccc1N1CCN(Cc2ccn(-c3ccccc3C)c2)CC1 | 21

Test system: not listed separately
Test: Selectivity ratio of Ki for human 5HT7B receptor to Ki for 5HT1A receptor in rat hippocampus homogenates
Format: tissue-based
How it was run: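 Ratio of Ki values from two radioligand displacement assays. 5-HT1A: rat hippocampal membranes, 1 nM [3H]-8-OH-DPAT, 15 min at 37 °C, filtration. 5-HT7b: membranes from HEK293 cells stably expressing the human receptor, 0.6 nM [3H]-5-CT, 1 h at 37 °C. Both used Tris-HCl buffer with MgCl2, pargyline and ascorbate, and 10 μM 5-HT for nonspecific binding. Compounds were tested in triplicate at 7–8 concentrations (10⁻¹¹–10⁻⁴ M). Ki was derived by Cheng–Prusoff from three experiments.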

Row | SMILES | Ratio Ki
2 | CN(C)CCc1cn(-c2ccccc2)c2ccccc12 | 19

Molecular target: T1, 5-hydroxytryptamine receptor 7
Test: Displacement of [3H]-5-CT from cloned human 5HT7B receptor expressed in HEK293 cells after 1 hr by scintillation counting
Format: cell-based
How it was run: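 HEK293 membranes stably expressing human 5-HT7b receptor, homogenized and spun twice at 35,000 g with 15 min at 37 °C between. Assay buffer was 50 mM Tris–HCl with 4 mM MgCl2, […] and 0.1% ascorbate. 0.6 nM [3H]-5-CT, 1 h at 37 °C, then filtration. 10 μM 5-HT defined nonspecific binding. Triplicates at 7–8 concentrations (10⁻¹¹–10⁻⁴ M).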

Row | SMILES | Ki [nM]
3 | Cc1cccc(-n2cc(CCN(C)C)c3ccccc32)c1C | 317
4 | CN(C)CCc1cn(-c2cccc3ccccc23)c2ccccc12 | 649
5 | CN(C)CCc1cn(-c2ccccc2)c2ccccc12 | 1200
6 | Cc1ccccc1-n1cc(CCN(C)C)c2ccccc21 | 283

Molecular target: T2, 5-hydroxytryptamine receptor 1A (Homo sapiens, UniProt P08908)
T2 sequence (P08908 whole entry): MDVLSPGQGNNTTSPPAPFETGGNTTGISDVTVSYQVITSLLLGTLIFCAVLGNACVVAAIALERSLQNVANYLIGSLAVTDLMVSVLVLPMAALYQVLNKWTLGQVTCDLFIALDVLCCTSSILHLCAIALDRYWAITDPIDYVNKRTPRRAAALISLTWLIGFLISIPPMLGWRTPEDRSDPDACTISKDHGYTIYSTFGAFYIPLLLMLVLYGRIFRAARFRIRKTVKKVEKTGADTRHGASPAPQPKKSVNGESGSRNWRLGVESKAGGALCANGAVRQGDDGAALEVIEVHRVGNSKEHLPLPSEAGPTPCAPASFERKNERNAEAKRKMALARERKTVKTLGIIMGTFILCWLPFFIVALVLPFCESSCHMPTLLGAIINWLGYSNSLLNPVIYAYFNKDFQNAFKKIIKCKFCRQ
Test: Binding affinity to 5HT1A receptor (unknown origin)

Row | SMILES | Ki [nM]
7 | COc1ccccc1N1CCN(Cc2ccn(-c3ccccc3C)c2)CC1 | 41

Molecular target: 5-hydroxytryptamine receptor 2A (Homo sapiens) (UniProt P28223)
Test: Binding affinity to 5HT2A receptor (unknown origin) at 1 uM

5-hydroxytryptamine receptor 2A (Homo sapiens), sequence (P28223 whole entry): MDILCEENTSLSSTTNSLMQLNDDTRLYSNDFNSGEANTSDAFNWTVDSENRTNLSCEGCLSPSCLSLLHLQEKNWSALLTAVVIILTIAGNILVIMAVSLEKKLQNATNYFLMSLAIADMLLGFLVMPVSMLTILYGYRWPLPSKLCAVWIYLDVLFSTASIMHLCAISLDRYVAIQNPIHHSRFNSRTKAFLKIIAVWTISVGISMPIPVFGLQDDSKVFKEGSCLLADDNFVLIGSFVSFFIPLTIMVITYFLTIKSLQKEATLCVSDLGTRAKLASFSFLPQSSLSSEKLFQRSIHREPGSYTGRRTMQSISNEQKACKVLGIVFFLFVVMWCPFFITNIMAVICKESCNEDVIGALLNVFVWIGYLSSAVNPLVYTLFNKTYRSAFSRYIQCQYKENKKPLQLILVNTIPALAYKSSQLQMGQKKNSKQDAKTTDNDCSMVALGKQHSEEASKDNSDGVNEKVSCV

Row | SMILES | inhibition [%]
8 | COc1ccccc1N1CCN(Cc2cn(-c3cccc(C)c3C)c3ccccc23)CC1 | 0
9 | COc1ccccc1N1CCN(Cc2cn(-c3cccc4ccccc34)c3ccccc23)CC1 | 10

Molecular target: 5-hydroxytryptamine receptor 2A (Homo sapiens) (UniProt P28223)
Test: Binding affinity to 5HT2A receptor (unknown origin) at 10 nM

Row | SMILES | inhibition [%]
10 | COc1ccccc1N1CCN(Cc2cn(-c3cccc(C)c3C)c3ccccc23)CC1 | 0
11 | COc1ccccc1N1CCN(Cc2cn(-c3cccc4ccccc34)c3ccccc23)CC1 | 6

Molecular target: T3, 5-hydroxytryptamine receptor 1A (Rattus norvegicus, UniProt P19327)
T3 sequence (P19327 whole entry): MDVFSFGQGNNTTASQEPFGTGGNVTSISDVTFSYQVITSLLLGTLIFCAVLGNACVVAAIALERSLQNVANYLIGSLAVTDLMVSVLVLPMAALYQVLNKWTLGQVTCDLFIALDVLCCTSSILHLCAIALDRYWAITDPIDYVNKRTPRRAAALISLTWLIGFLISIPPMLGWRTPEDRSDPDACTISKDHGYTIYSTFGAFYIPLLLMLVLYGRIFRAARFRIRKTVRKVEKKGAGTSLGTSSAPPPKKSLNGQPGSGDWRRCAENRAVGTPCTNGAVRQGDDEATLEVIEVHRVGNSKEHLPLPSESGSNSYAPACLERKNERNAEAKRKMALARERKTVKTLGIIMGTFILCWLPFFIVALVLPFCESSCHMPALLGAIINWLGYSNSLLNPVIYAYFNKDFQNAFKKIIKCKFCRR
Test: Displacement of [3H]-8-OH-DPAT from 5HT1A receptor in rat hippocampus homogenates after 15 mins by scintillation counting
Format: tissue-based
How it was run: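 Rat hippocampal membranes were prepared in 50 mM Tris–HCl pH 7.4 (35,000 g spins, 10 min at 37 °C between). Resuspended in Tris–HCl with 4 mM MgCl2, 10 mM pargyline and 0.1% ascorbate. 1 nM [3H]-8-OH-DPAT, 15 min at 37 °C, GF/B filtration. 10 μM 5-HT defined nonspecific binding. Triplicates at 7–8 concentrations (10⁻¹¹–10⁻⁴ M).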

Row | SMILES | Ki [nM]
12 | Cc1ccccc1-n1cc(CN2CC=C(c3ccccc3)CC2)c2ccccc21 | 178
13 | c1ccc(N2CCN(Cc3cn(-c4cccc5ccccc45)c4ccccc34)CC2)cc1 | 545
14 | Cc1ccc(-n2cc(CN3CCN(c4ccccc4)CC3)c3ccccc32)cc1 | 332
15 | c1ccc(N2CCN(Cc3cn(-c4ccc5ccccc5c4)c4ccccc34)CC2)cc1 | 1950
16 | Cc1cccc(-n2cc(CCN(C)C)c3ccccc32)c1C | 76
17 | COc1ccccc1N1CCN(Cc2cn(-c3ccccc3C)c3ccccc23)CC1 | 15
18 | CN(C)CCc1cn(-c2cccc3ccccc23)c2ccccc12 | 144
19 | c1ccc(-c2ccc(-n3cc(CN4CCN(c5ccccc5)CC4)c4ccccc43)cc2)cc1 | 49000
20 | CN(C)CCc1cn(-c2ccccc2)c2ccccc12 | 62
21 | Oc1ccccc1N1CCN(Cc2cn(-c3cccc4ccccc34)c3ccccc23)CC1 | 57
22 | COc1ccccc1N1CCN(Cc2cn(-c3ccccc3C(C)C)c3ccccc23)CC1 | 58
23 | Cc1ccccc1-n1cc(CN2CCN(C)CC2)c2ccccc21 | 2910
24 | COc1ccccc1N1CCN(Cc2cn(-c3cccc(C)c3C)c3ccccc23)CC1 | 17
25 | Cc1ccccc1-n1cc(CCN(C)C)c2ccccc21 | 59
26 | Cc1cccc(-n2cc(CN3CCN(c4ccccc4)CC3)c3ccccc32)c1C | 324
27 | COc1ccccc1N1CCN(Cc2cn(-c3ccccc3)c3ccccc23)CC1 | 10
28 | COc1ccccc1N1CCN(Cc2cn(-c3cccc4ccccc34)c3ccccc23)CC1 | 70

More lines, now with the values ahead:

Row | Ki [nM] | SMILES
29 | 17 | Oc1ccccc1N1CCN(Cc2cn(-c3ccccc3)c3ccccc23)CC1
30 | 36 | N#Cc1ccccc1-n1cc(CN2CCN(c3ccccc3)CC2)c2ccccc21
31 | 86 | COc1ccccc1-n1cc(CN2CCN(c3ccccc3)CC2)c2ccccc21
32 | 55 | COc1ccccc1N1CCN(Cc2cn(-c3ccccn3)c3ccccc23)CC1
33 | 118 | CC(C)c1ccccc1-n1cc(CN2CCN(c3ccccc3)CC2)c2ccccc21
34 | 95 | c1ccc(N2CCN(Cc3cn(-c4ccccn4)c4ccccc34)CC2)cc1
35 | 190 | c1ccc(N2CCN(Cc3cn(-c4cccnc4)c4ccccc34)CC2)cc1
36 | 95 | Cc1ccccc1-n1cc(CN2CCN(c3ccccc3)CC2)c2ccccc21
37 | 134 | CCc1ccccc1-n1cc(CN2CCN(c3ccccc3)CC2)c2ccccc21
38 | 216 | c1ccc(N2CCN(Cc3cn(-c4ccccc4)c4ccccc34)CC2)cc1
39 | 90 | Cc1cccc(-n2cc(CN3CCN(c4ccccc4)CC3)c3ccccc32)c1
40 | 81 | FC(F)(F)c1ccccc1-n1cc(CN2CCN(c3ccccc3)CC2)c2ccccc21

Reference: ChEMBL document CHEMBL3120113, “New 1-arylindoles based serotonin 5-HT7 antagonists. Synthesis and binding evaluation studies” (Eur J Med Chem, 2014)
